Experimental data published in ChEMBL document CHEMBL1153315, “Porphyrins containing nitric oxide donors: Synthesis and cancer cell-oriented NO release” (Bioorg Med Chem Lett, 2009).
Activity calls are given as the source filed them. No cut-off for these calls is given here.

Experiments:
Bel-7402 [1] = assay: Cytotoxicity against human Bel7402 cells at 1.4 umol/L after 72 hrs by MTT assay; format: functional, cell-based
Summary of the method: (§1)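 BEL-7402 (liver cancer) and L-02 (liver normal) cells seeded at 1×10^3 per well, preincubated 24 h at 37 °C, 5% CO2, exposed to 1.4 μmol/L compound in quadruplicate wells for 72 h. Viability by MTT (4 h), formazan dissolved in glycine-NaCl-buffered DMSO, read at 570 nm. One-way ANOVA with LSD multiple comparisons, P < 0.05.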

Bel-7402 [2] = assay: Cytotoxicity against human Bel7402 after 72 hrs by MTT assay; format: functional, cell-based; settings: Bel-7402, 72 h
Summary of the method: (§2)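 Cells seeded at 1×10^3 per well in medium, preincubated 24 h at 37 °C in 5% CO2, then test drug added in medium to quadruplicate wells for 72 h. MTT ([…] in complete medium) added for 4 h; formazan dissolved in DMSO buffered with glycine-NaCl (pH 10.5); absorbance at 570 nm. IC50 taken as concentration giving 50% loss of viability; means of three experiments.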

[3] = Induction of NO release in phosphate buffer containing L-cysteine at pH 7.4 by Griess assay; format: physicochemical
Summary of the method: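 Compound at 0.2 mM in 0.1 M phosphate buffer pH 7.4 mixed 1:1 with fresh 3.6 mM L-cysteine in the same buffer; incubated 1.5 h at 37 °C without air, then exposed to air 10 min at 25 °C. Griess reagent added, absorbance at 540 nm after 10 min; nitrite from sodium nitrite standard curve (0–100 µM); % of 1 mol NO/mol theoretical, n = 3.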

[4] = Induction of NO release in PBS at pH 7.4 by Griess assay; format: physicochemical; settings: buffer
Summary of the method: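 Compound at 2 mM in 0.1 M phosphate buffer pH 7.4, no L-cysteine, incubated 1.5 h at 37 °C without air, then 10 min air at 25 °C. Nitrite measured by Griess reagent (sulfanilamide/N-naphthylethylenediamine), absorbance at 540 nm against a 0–100 µM sodium nitrite curve; expressed as % of 1 mol NO/mol theoretical release, n = 3.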

MCF7 = assay: Cytotoxicity against human MCF7 after 72 hrs by MTT assay; format: functional, cell-based; settings: MCF7, 72 h; summary of the method: as §2
[5] = Cytotoxicity against human L02 cells at 1.4 umol/L after 72 hrs by MTT assay; format: cell-based; settings: l02, 72 h, 1.4 µM; summary of the method: as §1
Bel-7402 [6] = assay: Induction of NO release in human Bel7402 cells assessed as decrease in absorbance at 100 umol/L after 30 mins by spectrophotometry; format: functional, cell-based
Summary of the method: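 BEL-7402 cells grown in 24-well plates at 37 °C, 5% CO2 to at least 70% confluency; medium replaced with medium containing 100 µmol/L compound. After 0 and 30 min at 37 °C, the drug-containing medium was removed and its absorbance measured by UV–vis spectrophotometry.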

SMILES | Activity (Bel-7402 [1]) | IC50 (Bel-7402 [2]) | Activity [3] | Activity [4] | IC50 (MCF7) | Activity [5] | Activity (Bel-7402 [6])
Cc1ccc(-c2c3nc(c(-c4ccc(C)cc4)c4ccc([nH]4)c(-c4ccc(OCCO[N+](=O)[O-])cc4)c4nc(c(-c5ccc(C)cc5)c5ccc2[nH]5)C=C4)C=C3)cc1 | Active | 1.8 µM | 3.12% | 0.55% | 55 µM | – | –
O=[N+]([O-])OCCCOc1ccc(-c2c3nc(c(-c4ccccc4)c4ccc([nH]4)c(-c4ccccc4)c4nc(c(-c5ccccc5)c5ccc2[nH]5)C=C4)C=C3)cc1 | Active | 3 µM | 3.95% | 0.47% | 30 µM | – | –
O=Cc1ccc(OCCCO[N+](=O)[O-])cc1 | – | – | – | – | – | Toxic | –
O=[N+]([O-])OCCOc1ccc(-c2c3nc(c(-c4ccccc4)c4ccc([nH]4)c(-c4ccccc4)c4nc(c(-c5ccccc5)c5ccc2[nH]5)C=C4)C=C3)cc1 | Active | 0.8 µM | 5.67% | 0.43% | 8.7 µM | – | Active
Cc1ccc(-c2c3nc(c(-c4ccc(C)cc4)c4ccc([nH]4)c(-c4ccc(OCCCO[N+](=O)[O-])cc4)c4nc(c(-c5ccc(C)cc5)c5ccc2[nH]5)C=C4)C=C3)cc1 | Active | 1.4 µM | 6.25% | 1.1% | 46 µM | – | –
C1=Cc2nc1c(-c1ccccc1)c1nc(c(-c3ccccc3)c3ccc([nH]3)c(-c3ccccc3)c3ccc([nH]3)c2-c2ccccc2)C=C1 [TETRAPHENYLPORPHYRIN] | – | 350 µM | – | – | 245 µM | – | –
O=Cc1ccc(OCCO[N+](=O)[O-])cc1 | – | – | – | – | – | Toxic | –
O=c1[nH]cc(F)c(=O)[nH]1 [FLUOROURACIL] | – | 4.3 µM | – | – | 4.7 µM | – | –
